Published values pooled from the literature.
Protocols differ between the studies behind these lines.
Observed: cell growth or viability

SMILES	cell line	test	setting	endpoint	result
COc1cc(C)c(-c2c(C)cc(OC)c3c(=O)cc(-c4cccc(Br)c4)oc23)c2oc(-c3cccc(Br)c3)cc(=O)c12	HS27	MTT	24 h	IC50	> 200 µM
COc1cc2c(cc1O)CCN(Cc1cccc(NS(C)(=O)=O)c1)C2	MDA-MB-231	WST-1	96 h	GI50	> 100 µM
COc1ccc(-c2cc(=O)c3c(OC)cc(OC)cc3o2)cc1	HS27	MTT	24 h	IC50	> 200 µM
COc1ccc(-c2nc3ccccc3n2Cc2ccccc2)cc1OC	MDA-MB-231	MTT		IC50	27.1 µM
O=C1CCCCC1=C1Sc2nc3ccc(S(=O)(=O)N4CCCC4)cc3nc2S1	MDA-MB-231	MTT	25 µM, 24 h	viability	23.4%
C=CC(=O)N1CCC[C@@H](n2nc(-c3ccc(Oc4ccccc4)cc3)c3c(N)ncnc32)C1	OCI-Ly3	ATP luminescence	72 h	GI50	19.3 µM
COc1ccc(-c2cc(=O)c3c(OC)cc(OC)c(-c4c(OC)cc(OC)c5c(=O)cc(-c6ccc(OC)cc6)oc45)c3o2)cc1	HS27	MTT	24 h	IC50	> 200 µM
COc1cc2c(cc1O)CCN(Cc1ccc(OC)c(OC)c1OC)C2	MDA-MB-231	WST-1	96 h	GI50	> 100 µM
COc1cc(OC)c2c(=O)cc(-c3ccccc3Br)oc2c1-c1c(OC)cc(OC)c2c(=O)cc(-c3ccccc3Br)oc12	HS27	MTT	24 h	IC50	> 200 µM
CCc1cccc(CN2CCc3cc(O)c(OC)cc3C2)c1	MDA-MB-231	WST-1	96 h	GI50	> 100 µM
c1cncc(-c2nc3ccccc3[nH]2)c1	MDA-MB-231	MTT	48 h	IC50	> 100 µM
C[C@]12CC[C@H](O)CC1=CC[C@@H]1[C@@H]2CC[C@]2(C)C(n3cnc4ccccc43)=CC[C@@H]12	CWR22Rv1	MTT		GI50	3.8 µM
Cc1ccc2nc(-c3ccccc3O)[nH]c2c1	MDA-MB-231	MTT	48 h	IC50	31.9 µM
COc1cc(OC)c(CN2CCc3cc(O)c(OC)cc3C2)c(OC)c1	MDA-MB-231	WST-1	96 h	GI50	> 100 µM
Cc1ccc2nc(-c3ccc(Cl)cc3)[nH]c2c1	MDA-MB-231	MTT	48 h	IC50	27.1 µM
COc1cc(C)cc2oc(-c3ccc(N(C)C)cc3)cc(=O)c12	HS27	MTT	24 h	IC50	141 µM
Oc1cccc(-c2nc3ccccc3[nH]2)c1	MDA-MB-231	MTT	48 h	IC50	> 100 µM
COc1cc(OC)c2c(=O)cc(-c3ccc(Br)cc3)oc2c1	HS27	MTT	24 h	IC50	> 200 µM
COC(=O)CN=c1scc(-c2ccccc2)n1-c1ccccc1[N+](=O)[O-]	SiHa	MTT		IC50	6.78 µM
N#CC(C(=O)Nc1cccc(C(F)(F)F)c1)=C1Sc2nc3ccc(S(=O)(=O)N4CCCC4)cc3nc2S1	MDA-MB-231	MTT	25 µM, 24 h	viability	26.5%
CSc1ccc(-c2nc3ccccc3[nH]2)cc1	MDA-MB-231	MTT	48 h	IC50	36.6 µM
CCOC(=O)C(C(C)=O)=C1Sc2nc3ccc(S(=O)(=O)N4CCCC4)cc3nc2S1	MDA-MB-231	MTT	25 µM, 24 h	viability	13.8%
Clc1ccc(-c2nc3ccccc3[nH]2)cc1	MDA-MB-231	MTT	48 h	IC50	> 100 µM
COc1ccc(CN2CCc3cc(OS(N)(=O)=O)c(OC)cc3C2)cc1OC	MDA-MB-231	WST-1	96 h	GI50	3.15 µM
C=CCn1c(-c2ccc(Cl)cc2)nc2ccc(C)cc21	MDA-MB-231	MTT		IC50	30.1 µM
COc1cc2c(cc1O)CCN(Cc1cccc(O)c1)C2	MDA-MB-231	WST-1	96 h	GI50	> 100 µM
COc1cccc2c1C(=O)c1c(O)c3c(c(O)c1C2=O)C[C@@](O)(C(=O)CO)C[C@@H]3O[C@H]1C[C@H](N)[C@H](O)[C@H](C)O1	MDA-MB-231	MTT	50 µM, 24 h	viability	11.8%
COc1cc2c(cc1O)CCN(Cc1cccc(OC(F)(F)F)c1)C2	MDA-MB-231	WST-1	96 h	GI50	> 100 µM
C[C@]12CC[C@H](O)CC1=CC[C@@H]1[C@@H]2CC[C@]2(C)C(c3cccnc3)=CC[C@@H]12	CWR22Rv1	MTT		GI50	11.5 µM
